Experimental data taken from ChEMBL document CHEMBL1629563, “Pharmacokinetic and safety evaluation of BILR 355, a second-generation nonnucleoside reverse transcriptase inhibitor, in healthy volunteers” (Antimicrob Agents Chemother, 2008).

How the values were obtained:
[1] = Drug excretion in healthy human urine assessed as unchanged drug at 100 mg, po administered as single dose by high-pressure liquid chromatography-tandem mass spectrometry/mass spectrometry method; assay type: ADME, organism-based; settings: read-out: Drug uptake
In short: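 Urine was collected by weight after one oral dose of BILR 355 in PEG solution in fasted healthy males. Intervals were predose blank, 0-6, 6-24 and 24-72 h, with the bladder voided before each. Aliquots were stored at −20°C and assayed by LC-MS/MS. fe = amount of unchanged drug excreted (Ae) as a percentage of the administered dose.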

[2] = Tmax in healthy human at 50 mg, po administered as single dose coadministered with 100 mg of ritonavir; assay type: ADME, organism-based; settings: in vivo
[3] = Apparent oral clearance in healthy human at 37.5 mg, po administered as single dose coadministered with 100 mg of ritonavir; assay type: ADME, organism-based; settings: in vivo
In short: (§1)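 Healthy male volunteers, fasted. Ritonavir 100 mg given 10 h before and again together with single oral BILR 355 in PEG solution. EDTA plasma sampled predose to 144 h. LC-MS/MS assay after protein precipitation. Noncompartmental analysis, AUC by linear up/log down trapezoidal rule; Vss = CL/F·(MRTp.o. − 1/Ka).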

[4] = Drug excretion in healthy human urine assessed as unchanged drug at 25 mg, po administered as single dose coadministered with 100 mg of ritonavir by high-pressure liquid chromatography-tandem mass spectrometry/mass spectrometry method; assay type: ADME, organism-based; settings: read-out: Drug uptake
In short: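 Ritonavir 100 mg was given 10 h before and with one oral dose of BILR 355 in PEG solution. Urine was collected by weight as predose blank, then 0-6, 6-24 and 24-72 h, stored at −20°C and assayed by LC-MS/MS. fe = unchanged drug excreted (Ae) as a percentage of dose. Line 50: high-fat breakfast 30 min before dosing.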

[5] = Apparent volume of distribution at steady state in healthy human at 75 mg, po administered as single dose; assay type: ADME, organism-based; settings: in vivo, read-out: Vss/F
In short: (§2)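 Single fasting oral dose of BILR 355 in PEG solution with 200 ml tap water, given to healthy males. Standard breakfast came 60-90 min after the dose. EDTA plasma was sampled predose to 144 h, stored below −18°C and assayed by LC-MS/MS after protein precipitation. Noncompartmental analysis gave Vz/F. Vss/F = CL/F·(MRTp.o. − 1/Ka), with Ka from compartmental modelling.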

[6] = Apparent volume of distribution at steady state in healthy human at 50 mg, po administered as single dose; assay type: ADME, organism-based; settings: in vivo, read-out: Vss/F; in short: as §2
[7] = tested on: Homo sapiens; test: Ratio of Cmax in human at 12.5 mg, po in presence of 100 mg of ritonavir to Cmax in human at 12.5 mg, po; assay type: ADME, organism-based; settings: in vivo
[8] = tested on: Homo sapiens; test: Toxicity in healthy human assessed as occurrence of maculopapular rash at 5 mg, po administered as single dose coadministered with 100 mg of ritonavir; assay type: organism-based; settings: in vivo
[9] = tested on: Homo sapiens; test: Toxicity in healthy human assessed as occurrence of frequent bowel movements at 5 mg, po administered as single dose relative to control; assay type: organism-based; settings: in vivo
[10] = tested on: Homo sapiens; test: Toxicity in healthy human assessed as occurrence of nausea at 75 mg, po administered as single dose relative to control; assay type: organism-based; settings: in vivo
[11] = AUC (0 to last) in healthy human at 75 mg, po administered as single dose coadministered with 100 mg of ritonavir; assay type: ADME, organism-based; parameters: dose 75 mg, route oral, time 0 - last; settings: plasma; in short: as §1
[12] = Apparent volume of distribution at steady state in healthy human at 25 mg, po administered as single dose; assay type: ADME, organism-based; settings: in vivo, read-out: Vss/F
In short: (§3)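 Healthy male volunteers, six active plus two placebo per dose group, single oral dose in PEG solution with 200 ml water after overnight fast; breakfast 60 to 90 min post-dose. EDTA plasma sampled predose to 144 h. Assayed by validated LC-MS/MS after protein precipitation. Noncompartmental analysis, AUC by linear up/log down trapezoidal rule; Vss = CL/F·(MRTp.o. − 1/Ka).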

[13] = tested on: Homo sapiens; test: Toxicity in healthy human assessed as occurrence of abdominal pain at 100 mg, po administered as single dose relative to control; assay type: organism-based, Abdomen; settings: in vivo
[14] = tested on: Homo sapiens; test: Toxicity in high fat fed healthy human assessed as occurrence of fatigue at 50 mg, po administered as single dose coadministered with 100 mg of ritonavir; assay type: organism-based; settings: in vivo
[15] = tested on: Homo sapiens; test: Toxicity in healthy human assessed as occurrence of constipation at 1 mg, po administered as single dose relative to control; assay type: organism-based; settings: in vivo
[16] = Half life in healthy human at 75 mg, po administered as single dose coadministered with 100 mg of ritonavir; assay type: ADME, organism-based; settings: in vivo
[17] = tested on: Homo sapiens; test: Toxicity in healthy human assessed as occurrence of maculopapular rash at 5 mg, po administered as single dose relative to control; assay type: organism-based; settings: in vivo
[18] = Apparent volume of distribution in terminal phase in healthy human at 12.5 mg, po administered as single dose coadministered with 100 mg of ritonavir; assay type: ADME, organism-based; settings: in vivo, read-out: Vz/F
In short: (§4)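 Healthy male volunteers, fasted overnight, got one oral dose of BILR 355 in PEG solution with 200 ml water. Ritonavir 100 mg was given 10 h before and again with the dose. Plasma was sampled (EDTA) from predose to 144 h and assayed by validated LC-MS/MS. Cmax and Vz/F came from noncompartmental analysis. Vss/F = CL/F·(MRTp.o. − 1/Ka), with Ka from compartmental modelling.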

[19] = tested on: Homo sapiens; test: Toxicity in healthy human assessed as occurrence of fatigue at 12.5 mg, po administered as single dose relative to control; assay type: organism-based; settings: in vivo
[20] = Renal clearance in healthy human at 50 mg, po administered as single dose by high-pressure liquid chromatography-tandem mass spectrometry/mass spectrometry method; assay type: ADME, organism-based, Kidney; settings: in vivo, read-out: CL_renal (converted)
[21] = Apparent oral clearance in healthy human at 5 mg, po administered as single dose coadministered with 100 mg of ritonavir; assay type: ADME, organism-based; settings: in vivo; in short: as §1
[22] = tested on: Homo sapiens; test: Toxicity in high fat fed healthy human assessed as occurrence of maculopapular rash at 50 mg, po administered as single dose coadministered with 100 mg of ritonavir; assay type: organism-based; settings: in vivo
[23] = tested on: Homo sapiens; test: Toxicity in healthy human assessed as occurrence of maculopapular rash at 1 mg, po administered as single dose relative to control; assay type: organism-based; settings: in vivo
[24] = AUC (0 to infinity) in healthy human at 25 mg, po administered as single dose; assay type: ADME, organism-based; parameters: dose 25 mg, route oral, time infinity; settings: plasma; in short: as §3
[25] = Apparent volume of distribution at steady state in healthy human at 25 mg, po administered as single dose coadministered with 100 mg of ritonavir; assay type: ADME, organism-based; settings: in vivo, read-out: Vss/F; in short: as §4
[26] = Mean residence time in healthy human at 25 mg, po administered as single dose; assay type: ADME, organism-based; settings: in vivo
[27] = AUC (0 to infinity) in healthy human at 87.5 mg, po administered as single dose coadministered with 100 mg of ritonavir; assay type: ADME, organism-based; parameters: dose 87.5 mg, time infinity, route oral; settings: plasma; in short: as §1
[28] = tested on: Homo sapiens; test: Toxicity in healthy human assessed as occurrence of palpitations at 12.5 mg, po administered as single dose relative to control; assay type: organism-based; settings: in vivo

Question: With `CCN1c2ncc(CCOc3cc[n+]([O-])c4ccccc34)cc2C(=O)N(C)c2cccnc21` [BILR 355] as the molecule, how does the dose excreted [1] read?
Answer: 0.816%

Question: And the Tmax [2]?
Answer: 0.958 h

Question: And the CL/F [3]?
Answer: 109 mL/min

Question: What about the dose excreted [4] of the same molecule?
Answer: 6.62%

Question: And the Vd/F [5]?
Answer: 608 L

Question: And the Vd/F [6]?
Answer: 390 L

Question: And the Ratio [7]?
Answer: 5

Question: And the Activity [8]?
Answer: 0%

Question: What about the Activity [9] of the same molecule?
Answer: 0%

Question: What about the Activity [10] of the same molecule?
Answer: 0%

Question: What about the AUC(0-t) [11] of the same molecule?
Answer: 12100 ng·h/mL

Question: What about the Vd/F [12] of the same molecule?
Answer: 914 L

Question: What about the Activity [13] of the same molecule?
Answer: 0%

Question: What about the Activity [14] of the same molecule?
Answer: 16.7%

Question: And the Activity [15]?
Answer: 0%

Question: What about the half-life [16] of the same molecule?
Answer: 11.9 h

Question: And the Activity [17]?
Answer: 0%

Question: And the Vd/F [18]?
Answer: 149 L

Question: And the Activity [19]?
Answer: 20%

Question: And the CL renal [20]?
Answer: 9.15 mL/min

Question: What about the CL/F [21] of the same molecule?
Answer: 122 mL/min

Question: What about the Activity [22] of the same molecule?
Answer: 0%

Question: What about the Activity [23] of the same molecule?
Answer: 0%

Question: And the AUC(0-inf) [24]?
Answer: 142 ng·h/mL

Question: What about the Vd/F [25] of the same molecule?
Answer: 102 L

Question: What about the MRT [26] of the same molecule?
Answer: 4.52 h

Question: What about the AUC(0-inf) [27] of the same molecule?
Answer: 11800 ng·h/mL

Question: And the Activity [28]?
Answer: 0%
